pIC50, pKd: −log10 of the molar value. Activity calls are given as the source filed them. The calls are words filed in the database; no cut-off is given here.
Key:
[1] = Binding affinity to recombinant HIV1 Nef by SPR assay; design: species or system Human immunodeficiency virus 1
Procedure, shortened: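 Recombinant purified Nef was immobilized on a CM5 chip, and compound was injected over a concentration range in triplicate. Binding isotherms were fitted with a heterogeneous ligand model, and KD was taken from the kinetic constants of the higher-affinity component. No binding means none seen at >50 μM compound.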

[2] = system: Human immunodeficiency virus 1; test: Antiviral activity against HIV1 NL4-3 infected in TZM-bl cells incubated for 3 hrs measured after 48 hrs by luciferase reporter gene assay; assay type: functional, organism-based; details: Human immunodeficiency virus 1, NL4-3, TZM-bl
Procedure, shortened: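 TZM-bl reporter cells carry a luciferase gene driven by the HIV-1 LTR. Cells were infected short-term with HIV-1, and Nef-dependent infectivity was read out by luciferase. IC50 was derived from this read-out.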

[3] = Cytotoxicity against human TZM-bl cells by Cell Titer Blue assay; assay type: cell-based
Procedure, shortened: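 TZM-bl reporter cells were treated with compound and viability was read by Cell Titer Blue. CC50 is the concentration giving 50% loss of viability.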

[4] = system: Human immunodeficiency virus 1; test: Binding affinity to recombinant HIV1 Nef N126A mutant at 10 uM by SPR assay
Procedure, shortened: (§1)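 Wild-type, N126A and N126Q Nef were expressed in bacteria and purified to homogeneity. Each was covalently coupled to a CM5 biosensor chip. Compound was injected at a final 10 μM, in triplicate, and binding was measured by SPR on a Biacore T100.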

[5] = system: Human immunodeficiency virus 1; test: Binding affinity to recombinant HIV1 Nef N126Q mutant at 10 uM by SPR assay; procedure, shortened: as §1
[6] = Tmax in C3H mouse at 10 mg/kg, po administered through solution of 5% N-methyl -2-pyrrolidone and 5% solutol in saline by LC-MS analysis; assay type: ADME, organism-based; details: in vivo
Procedure, shortened: (§2)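 Plasma drug levels measured by LC-MS over time. Tmax, Cmax, AUClast, AUCinf, T1/2, Vss, clearance and %F were derived from the plasma concentration–time data.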

[7] = Cmax in C3H mouse at 2 mg/kg, iv by LC-MS analysis; assay type: ADME, organism-based; design: dose 2 mg/kg, route intravenous; details: in vivo; procedure, shortened: as §2
[8] = Cmax in C3H mouse at 10 mg/kg, po administered through solution of 5% N-methyl -2-pyrrolidone and 5% solutol in saline by LC-MS analysis; assay type: ADME, organism-based; design: dose 10 mg/kg, route oral; details: in vivo; procedure, shortened: as §2
[9] = AUClast in C3H mouse at 2 mg/kg, iv by LC-MS analysis; assay type: ADME, organism-based; design: dose 2 mg/kg, route intravenous, time 0 - last; details: in vivo; procedure, shortened: as §2
[10] = AUC(last) in C3H mouse at 10 mg/kg, po administered through solution of 5% N-methyl -2-pyrrolidone and 5% solutol in saline by LC-MS analysis; assay type: ADME, organism-based; design: dose 10 mg/kg, time 0 - last, route oral; details: in vivo; procedure, shortened: as §2
[11] = AUC(infinity) in C3H mouse at 2 mg/kg, iv by LC-MS analysis; assay type: ADME, organism-based; design: dose 2 mg/kg, time infinity, route intravenous; details: in vivo; procedure, shortened: as §2
[12] = AUC(infinity) in C3H mouse at 10 mg/kg, po administered through solution of 5% N-methyl -2-pyrrolidone and 5% solutol in saline by LC-MS analysis; assay type: ADME, organism-based; design: dose 10 mg/kg, route oral, time infinity; details: in vivo; procedure, shortened: as §2
[13] = Half life in C3H mouse at 2 mg/kg, iv by LC-MS analysis; assay type: ADME, organism-based; details: in vivo; procedure, shortened: as §2
[14] = Volume of distribution at steady state in C3H mouse at 2 mg/kg, iv by LC-MS analysis; assay type: ADME, organism-based; details: in vivo, read-out: Vdss; procedure, shortened: as §2
[15] = Clearance in C3H mouse at 2 mg/kg, iv by LC-MS analysis; assay type: ADME, organism-based; details: in vivo; procedure, shortened: as §2
[16] = Oral bioavailability in C3H mouse at 10 mg/kg administered through solution of 5% N-methyl -2-pyrrolidone and 5% solutol in saline by LC-MS analysis; assay type: ADME, organism-based; details: in vivo; procedure, shortened: as §2
Mus musculus [17] = test: Acute toxicity in C3H mouse assessed as overall behavior at 2.5 mg/kg, iv SID for 4 days; assay type: organism-based; details: in vivo, 96 h
Mus musculus [18] = test: Acute toxicity in C3H mouse assessed as body condition at 2.5 mg/kg, po SID for 4 days; details: in vivo, 96 h
Mus musculus [19] = test: Acute toxicity in C3H mouse assessed as change in body weight at 2.5 mg/kg, po SID for 4 days; details: in vivo, 96 h
U-87MG ATCC = test: Inhibition of Nef-dependent HIV1 NL4-3 replication infected in human U87MG cells expressing CD4 and CXCR4 at 3 uM incubated for 1 hr measured after 4 days by immunoassay; assay type: cell-based; details: Human immunodeficiency virus 1
Procedure, shortened: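 U87MG/CD4/CXCR4 cells received compound at 3 μM final; wild-type or ΔNef HIV-1 NL4-3 was added one hour later. Replication was measured at 4 days as p24 Gag by AlphaLISA ELISA and expressed as percent of DMSO control, mean ± S.E., n=4.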

[20] = Cytotoxicity against human U87MG cells expressing CD4 and CXCR4 up to 10 uM by Cell Titer Blue assay; assay type: cell-based; details: u-87mg atcc
Mus musculus [21] = test: Acute toxicity in C3H mouse assessed as change in body weight at 100 mg/kg, po SID for 12 days; assay type: organism-based; details: in vivo, 288 h
[22] = Tmax in C3H mouse at 10 mg/kg, po administered through suspension of 0.5% w/v sodium-carboxymethyl cellulose with 0.1% v/v Tween80 by LC-MS analysis; assay type: ADME, organism-based; details: in vivo; procedure, shortened: as §2
[23] = Cmax in C3H mouse at 10 mg/kg, po administered through suspension of 0.5% w/v sodium-carboxymethyl cellulose with 0.1% v/v Tween80 by LC-MS analysis; assay type: ADME, organism-based; design: dose 10 mg/kg, route oral; details: in vivo; procedure, shortened: as §2
[24] = AUC(last) in C3H mouse at 10 mg/kg, po administered through suspension of 0.5% w/v sodium-carboxymethyl cellulose with 0.1% v/v Tween80 by LC-MS analysis; assay type: ADME, organism-based; design: dose 10 mg/kg, route oral, time 0 - last; details: in vivo; procedure, shortened: as §2
[25] = AUC(infinity) in C3H mouse at 10 mg/kg, po administered through suspension of 0.5% w/v sodium-carboxymethyl cellulose with 0.1% v/v Tween80 by LC-MS analysis; assay type: ADME, organism-based; design: dose 10 mg/kg, route oral, time infinity; details: in vivo; procedure, shortened: as §2
Mus musculus [26] = test: Acute toxicity in C3H mouse assessed as body condition at 100 mg/kg, po SID for 12 days; assay type: organism-based; details: in vivo, 288 h
Mus musculus [27] = test: Acute toxicity in C3H mouse assessed as overall behavior at 100 mg/kg, po SID for 12 days; assay type: organism-based; details: in vivo, 288 h
[28] = system: Human immunodeficiency virus 1; test: Binding affinity to recombinant HIV1 Nef at >50 uM by SPR assay
Mus musculus [29] = test: Acute toxicity in C3H mouse assessed as change in body weight at 10 mg/kg, po BID for 4 days; assay type: organism-based; details: in vivo, 96 h
Mus musculus [30] = test: Acute toxicity in C3H mouse assessed as change in body weight at 50 mg/kg, po SID for 5 days; assay type: organism-based; details: in vivo, 120 h
Mus musculus [31] = test: Acute toxicity in C3H mouse assessed as body condition at 5 mg/kg, iv SID for 4 days; assay type: organism-based; details: in vivo, 96 h
Mus musculus [32] = test: Acute toxicity in C3H mouse assessed as body condition at 10 mg/kg, po BID for 4 days; assay type: organism-based; details: in vivo, 96 h
Mus musculus [33] = test: Acute toxicity in C3H mouse assessed as body condition at 50 mg/kg, po SID for 5 days; assay type: organism-based; details: in vivo, 120 h
Mus musculus [34] = test: Acute toxicity in C3H mouse assessed as overall behavior at 5 mg/kg, iv SID for 4 days; assay type: organism-based; details: in vivo, 96 h
Mus musculus [35] = test: Acute toxicity in C3H mouse assessed as overall behavior at 10 mg/kg, po BID for 4 days; assay type: organism-based; details: in vivo, 96 h
Mus musculus [36] = test: Acute toxicity in C3H mouse assessed as overall behavior at 50 mg/kg, po SID for 5 days; assay type: organism-based; details: in vivo, 120 h
Mus musculus [37] = test: Acute toxicity in C3H mouse assessed as change in body weight at 5 mg/kg, po SID for 4 days; details: in vivo, 96 h

Structure (SMILES)	pKd [1]	pIC50 [2]	CC50 [3]	Activity [4]	Activity [5]	Tmax [6]	Cmax [7]	Cmax [8]	AUC(0-t) [9]	AUC(0-t) [10]	AUC(0-inf) [11]	AUC(0-inf) [12]	half-life [13]	Vd [14]	clearance [15]	bioavailability [16]	inhibition (U-87MG ATCC)	Activity [20]	Tmax [22]	Cmax [23]	further results
NC(=S)n1nc(-c2ccc([N+](=O)[O-])cc2)c(/N=N/c2cccc(Cl)c2)c1O	7.09	5.60	10 µM	inactive	inactive	30 min	3960 ng/mL	418 ng/mL	9780 ng·h/mL	963 ng·h/mL	9790 ng·h/mL	1020 ng·h/mL	128 min	0.37 L/kg	3.41 mL/min/kg	2%	–	–	–	–	Activity (Mus musculus [17]): Non-toxic; Activity (Mus musculus [18]): Non-toxic; Activity (Mus musculus [19]): Non-toxic
NC(=S)n1nc(-c2ccc([N+](=O)[O-])cc2)c(Cc2cccc(Cl)c2)c1O	6.82	5.45	> 10 µM	inactive	inactive	60 min	2800 ng/mL	5810 ng/mL	2960 ng·h/mL	18600 ng·h/mL	3000 ng·h/mL	18800 ng·h/mL	94.8 min	0.79 L/kg	8.56 mL/min/kg	100%	Active	Non-toxic	30 min	3400 ng/mL	Activity (Mus musculus [21]): Non-toxic; AUC(0-t) [24]: 10700 ng·h/mL; AUC(0-inf) [25]: 11500 ng·h/mL; Activity (Mus musculus [26]): Non-toxic; Activity (Mus musculus [27]): Non-toxic
O=[N+]([O-])c1ccc(-c2n[nH]c(O)c2Cc2cccc(Cl)c2)cc1	–	< 5.00	> 10 µM	–	–	–	–	–	–	–	–	–	–	–	–	–	inactive	Non-toxic	–	–	Activity [28]: inactive
NC(=S)n1nc(-c2ccc([N+](=O)[O-])cc2)c(CCc2cccc(Cl)c2)c1O	6.80	6.16	> 10 µM	inactive	inactive	15 min	4420 ng/mL	2370 ng/mL	2130 ng·h/mL	6300 ng·h/mL	2150 ng·h/mL	6430 ng·h/mL	–	0.83 L/kg	13.5 mL/min/kg	53%	Active	Non-toxic	30 min	5610 ng/mL	Activity (Mus musculus [29]): Non-toxic; Activity (Mus musculus [30]): Non-toxic; AUC(0-t) [24]: 9030 ng·h/mL; AUC(0-inf) [25]: 9480 ng·h/mL; Activity (Mus musculus [31]): Non-toxic; Activity (Mus musculus [32]): Non-toxic; Activity (Mus musculus [33]): Non-toxic; Activity (Mus musculus [34]): Non-toxic; Activity (Mus musculus [35]): Non-toxic; Activity (Mus musculus [36]): Non-toxic; Activity (Mus musculus [37]): Non-toxic
O=[N+]([O-])c1ccc(-c2n[nH]c(O)c2CCc2cccc(Cl)c2)cc1	–	< 5.00	> 10 µM	–	–	–	–	–	–	–	–	–	–	–	–	–	inactive	Non-toxic	–	–	Activity [28]: inactive
